Here are results for five compounds from ChEMBL document CHEMBL4052630, “Design, synthesis and evaluation of scutellarein-O-acetamidoalkylbenzylamines as potential multifunctional agents for the treatment of Alzheimer's disease” (Eur J Med Chem, 2017).

Broadly, the inhibition is the drop in the measured response relative to a control, in per cent. As a reminder, the IC50 is the midpoint of a concentration-inhibition curve.

For data set [1], the target named is Amyloid-beta precursor protein (Homo sapiens) (UniProt P05067). Nature of the data set: Inhibition of amyloid beta (1 to 42) (unknown origin) self aggregation at 25 uM after 24 hrs by ThT-based fluorometric method relative to control. Summed up: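 Aβ1-42 (25 µM final) incubated at 37 °C for 24 h ± compound in 50 mM phosphate buffer pH 7.4, with DMSO stocks diluted in buffer. Then 5 µM thioflavin T in 50 mM glycine-NaOH pH 8.5 was added and read at ex 446/em 490 nm. Run in triplicate. % inhibition = (1−IFi/IFc)×100 after background subtraction.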
Chain of Amyloid-beta precursor protein (Homo sapiens) (P05067 whole entry): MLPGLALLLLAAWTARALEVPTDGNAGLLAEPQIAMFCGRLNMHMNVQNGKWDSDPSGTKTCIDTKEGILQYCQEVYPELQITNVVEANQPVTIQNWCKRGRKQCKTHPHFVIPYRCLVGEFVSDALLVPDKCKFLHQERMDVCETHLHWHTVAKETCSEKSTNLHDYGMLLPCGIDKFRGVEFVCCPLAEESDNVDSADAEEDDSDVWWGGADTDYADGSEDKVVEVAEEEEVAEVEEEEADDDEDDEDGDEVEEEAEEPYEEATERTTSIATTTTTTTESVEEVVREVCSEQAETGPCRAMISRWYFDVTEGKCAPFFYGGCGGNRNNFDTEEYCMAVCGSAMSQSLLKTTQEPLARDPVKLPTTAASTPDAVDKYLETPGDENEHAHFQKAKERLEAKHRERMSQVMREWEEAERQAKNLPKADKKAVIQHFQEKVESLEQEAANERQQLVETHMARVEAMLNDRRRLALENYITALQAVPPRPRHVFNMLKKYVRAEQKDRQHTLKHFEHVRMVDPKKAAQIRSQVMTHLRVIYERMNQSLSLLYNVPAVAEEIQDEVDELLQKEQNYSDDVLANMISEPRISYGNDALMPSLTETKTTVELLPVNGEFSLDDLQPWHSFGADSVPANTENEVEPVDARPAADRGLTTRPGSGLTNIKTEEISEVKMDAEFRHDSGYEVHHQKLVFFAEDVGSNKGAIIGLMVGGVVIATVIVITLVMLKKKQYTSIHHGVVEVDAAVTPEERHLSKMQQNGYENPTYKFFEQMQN

Another data set is filed under the species Rattus norvegicus. Nature of the data set: Selectivity index, ratio of IC50 for rat serum BuChE to IC50 for rat cortex homogenate AChE. Summed up: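 Modified Ellman assay. AChE from 5% rat cortex homogenate, pre-incubated 5 min with iso-OMPA (4.0 mmol/L). BuChE from 25% rat serum. Enzyme incubated with compound (<1% DMSO) and acetyl- or butyrylthiocholine iodide (1 mmol/L) in phosphate buffer pH 7.4 for 15 min at 37 °C. DTNB added, read at 405 nm. IC50 from 3 independent experiments. Index = BuChE IC50/AChE IC50.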

Data set [2] can be described thus: Inhibition of rat serum BuChE using butyrylthiocholine iodide as substrate after 15 mins by Ellman's method. Format: ADME. (DTNB colorimetry detects thiols as they appear.)
A further data set has as its system SH-SY5Y. Nature of the data set: Cytotoxicity against human SH-SY5Y cells assessed as reduction in cell viability up to 10 uM after 24 hrs by MTT assay. The class given is cell-based. Summed up:
(§1)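 SH-SY5Y cells grown in DMEM with 10% FBS at 37 °C, 5% CO2, seeded 4 × 10^4 cells/well and incubated 24 h. Compounds given at 1, 10 and 100 µM (1% DMSO final) for 24 h. MTT (5 mg/ml) added for 4 h, cells lysed overnight in DMF/SDS, absorbance read at 590 nm against control. Three independent experiments.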

For data set [3], the system named is PC-12. Nature of the data set: Neuroprotective activity against H2O2-induced cell injury in rat PC12 cells assessed as cell viability at 10 uM preincubated for 24 hrs followed by incubation with H2O2 for 2 hrs measured after 24 hrs by MTT assay (reference value: 43.9%). Format: functional. The conditions noted are these: read-out: Activity. The method in brief: (§2)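 PC12 cells in phenol-red-free DMEM with 10% FCS, plated at 10^5 cells/well. Cells preincubated 24 h with compound (1.0 or 10.0 µM; dissolved in 2% DMSO, diluted in PBS), then exposed to H2O2 100 µM for 2 h. Medium replaced; viability assessed 24 h later by MTT (4 h, 37 °C), lysis in DMF/SDS, A590.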
In general terms: Tetrazolium dyes change colour on reduction, which living cells bring about.

The nature of data set [4]: Antioxidant activity assessed as trolox equivalents of AAPH radical scavenging activity at 1 to 10 uM preincubated for 15 mins followed by AAPH addition measured every 60 sec for 90 mins by ORAC-FL assay. The class given is functional. Summed up: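 ORAC-FL in 75 mM phosphate buffer pH 7.4. Compound at 1–10 µM with fluorescein (150 nM final), pre-incubated 15 min at 37 °C, then AAPH added (12 mM final). Fluorescence read every minute for 90 min, ex 485/em 535 nm. Curves normalised to the FL+AAPH blank. Trolox standard 1–8 µM. Duplicates, ≥3 independent assays. Results given as µM Trolox equivalent per µM compound.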

Data set [5] concerns PC-12. Kind of data set: Neuroprotective activity against H2O2 induced cell injury in rat PC12 cells assessed as cell viability at 1 uM preincubated for 24 hrs followed by incubation with H2O2 for 2 hrs measured after 24 hrs by MTT assay (reference value: 43.9%). Format: functional. The conditions noted are these: read-out: Activity. Summed up: as §2
The nature of data set [6]: Solubility of the compound in water. Format: physicochemical. The following applies: buffer.
The target of data set [7] is T1, Acetylcholinesterase (Rattus norvegicus, UniProt P37136).
T1 sequence (P37136 whole entry): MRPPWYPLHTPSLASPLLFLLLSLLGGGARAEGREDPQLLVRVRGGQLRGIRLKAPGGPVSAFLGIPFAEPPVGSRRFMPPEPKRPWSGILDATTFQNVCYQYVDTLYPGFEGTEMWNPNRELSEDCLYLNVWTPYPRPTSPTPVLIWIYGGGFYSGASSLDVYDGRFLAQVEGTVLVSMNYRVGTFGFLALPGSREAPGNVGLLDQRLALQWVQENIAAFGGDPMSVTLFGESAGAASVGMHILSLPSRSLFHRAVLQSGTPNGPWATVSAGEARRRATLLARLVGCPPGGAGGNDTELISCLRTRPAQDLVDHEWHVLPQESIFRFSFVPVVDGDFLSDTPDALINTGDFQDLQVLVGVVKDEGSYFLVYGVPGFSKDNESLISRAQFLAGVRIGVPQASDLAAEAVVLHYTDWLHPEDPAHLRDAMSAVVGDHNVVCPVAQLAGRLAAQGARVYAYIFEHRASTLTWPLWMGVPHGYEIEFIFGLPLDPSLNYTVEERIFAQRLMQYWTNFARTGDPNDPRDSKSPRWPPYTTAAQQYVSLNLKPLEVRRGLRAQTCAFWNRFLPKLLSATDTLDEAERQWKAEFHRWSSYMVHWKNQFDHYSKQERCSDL
Nature of the data set: Inhibition of rat cortex homogenate AChE using acetylthiocholine iodide as substrate after 15 mins in presence of BuChE inhibitor iso-OMPA by Ellman's method.

Data set [8] concerns the target Acetylcholinesterase (Electrophorus electricus, UniProt O42275). Kind of data set: Inhibition of electric eel AChE using acetylthiocholine iodide as substrate after 15 mins by Ellman's method.
The nature of data set [9]: Solubility of the compound in DMEM in presence of 10% FBS. Format: physicochemical.
Data set [10] has as its target Acetylcholinesterase (Homo sapiens, UniProt P22303). Kind of data set: Inhibition of human erythrocyte AChE using acetylthiocholine iodide as substrate after 15 mins by Ellman's method.
The subject of data set [11] is PC-12. Kind of data set: Neuroprotective activity against H2O2 induced cell injury in rat PC12 cells assessed as increase in cell viability preincubated for 24 hrs followed by incubation with H2O2 for 2 hrs measured after 24 hrs by MTT assay. The class given is functional, cell-based. The method in brief: as §2
A short description of data set [12]: Cytotoxicity against human SH-SY5Y cells assessed as cell viability at 100 uM after 24 hrs by MTT assay relative to control. The class given is cell-based. The following applies: read-out: Activity. The method in brief: as §1
Data set [13] in a line: Metal chelating activity assessed as inhibition of Cu2+ induced amyloid beta (1 to 42) aggregation at 25 uM after 24 hrs by ThT-based fluorometric method relative to control. Summed up: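 Aβ1-42 (25 µM) with Cu2+ (25 µM, one equivalent) in 20 mM HEPES pH 6.6 with NaCl, incubated 24 h at 37 °C ± compound (25 µM). Then 5 µM thioflavin T in glycine-NaOH pH 8.5 was added and read at ex 446/em 490 nm. Triplicate. % inhibition relative to no-compound control.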

Data set [14] in a line: Metal chelating activity assessed as disaggregation of Cu2+ induced amyloid beta (1 to 42) fibrils at 25 uM treated for 24 hrs post Cu2+ treatment for 24 hrs by ThT-based fluorometric method relative to control. Summed up:
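Fibrils preformed from Aβ1-42 (25 µM) plus Cu2+ (25 µM) in 20 mM HEPES pH 6.6, 150 mM NaCl, 24 h at 37 °C. Compound (25 µM) then added for another 24 h at 37 °C. Thioflavin T (5 µM, glycine-NaOH pH 8.5) fluorescence read at ex 446/em 490 nm. Triplicate.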

The structures appear in SMILES notation.

Chain of Acetylcholinesterase (Homo sapiens, UniProt P22303) (P22303 whole entry): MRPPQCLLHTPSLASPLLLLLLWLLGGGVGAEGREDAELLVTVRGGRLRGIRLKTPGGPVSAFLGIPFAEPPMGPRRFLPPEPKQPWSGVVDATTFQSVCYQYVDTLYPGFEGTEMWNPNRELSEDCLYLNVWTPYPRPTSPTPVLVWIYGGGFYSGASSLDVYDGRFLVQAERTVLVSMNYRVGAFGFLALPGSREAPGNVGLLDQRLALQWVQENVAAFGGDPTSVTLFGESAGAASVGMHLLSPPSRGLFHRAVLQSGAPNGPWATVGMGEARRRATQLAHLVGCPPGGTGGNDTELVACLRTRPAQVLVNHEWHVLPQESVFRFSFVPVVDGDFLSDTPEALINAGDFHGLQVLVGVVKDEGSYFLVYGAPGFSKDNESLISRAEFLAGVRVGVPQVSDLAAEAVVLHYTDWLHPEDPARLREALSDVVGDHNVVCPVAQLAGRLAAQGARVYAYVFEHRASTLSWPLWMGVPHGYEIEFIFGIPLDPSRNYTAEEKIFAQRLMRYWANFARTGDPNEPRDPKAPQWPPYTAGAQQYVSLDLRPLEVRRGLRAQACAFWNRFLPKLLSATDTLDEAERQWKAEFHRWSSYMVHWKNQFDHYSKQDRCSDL
Chain of Acetylcholinesterase (Electrophorus electricus, UniProt O42275) (O42275 whole entry): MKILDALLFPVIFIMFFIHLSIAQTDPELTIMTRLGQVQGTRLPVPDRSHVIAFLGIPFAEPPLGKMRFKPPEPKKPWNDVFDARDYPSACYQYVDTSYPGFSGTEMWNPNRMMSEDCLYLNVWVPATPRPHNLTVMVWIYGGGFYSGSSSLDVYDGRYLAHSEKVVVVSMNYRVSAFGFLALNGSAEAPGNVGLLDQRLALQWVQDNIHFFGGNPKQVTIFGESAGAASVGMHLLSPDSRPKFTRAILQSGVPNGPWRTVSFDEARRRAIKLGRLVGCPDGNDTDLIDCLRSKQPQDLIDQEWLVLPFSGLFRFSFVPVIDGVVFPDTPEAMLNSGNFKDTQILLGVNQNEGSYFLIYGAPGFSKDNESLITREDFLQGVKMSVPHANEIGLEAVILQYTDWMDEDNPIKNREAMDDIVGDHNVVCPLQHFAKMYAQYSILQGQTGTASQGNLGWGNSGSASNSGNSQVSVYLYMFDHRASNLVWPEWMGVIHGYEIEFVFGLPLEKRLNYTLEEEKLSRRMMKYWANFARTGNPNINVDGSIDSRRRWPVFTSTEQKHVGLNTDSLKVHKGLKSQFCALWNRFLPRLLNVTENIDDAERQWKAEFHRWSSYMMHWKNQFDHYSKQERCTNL

For the compound `CCN(CCCCNC(=O)COc1ccc(-c2cc(=O)c3c(OC)c(OC)c(OC)cc3o2)cc1)Cc1ccccc1OC`, the inhibition in data set [1] is 44.7%. For the same compound, in the data set filed under Rattus norvegicus, the Ratio IC50 is > 6760. The IC50 is > 500 µM in [2], 0.074 µM at Acetylcholinesterase [7], 9.77 µM on Acetylcholinesterase [8] and 0.063 µM against Acetylcholinesterase [10]. The Activity result with SH-SY5Y is “Non-Toxic”; in [4], 0.38 equiv; in the data set with PC-12 [11], “Dose-dependent effect”. The viability at 10 µM in the data set with PC-12 [3] came out at 63.3%. In the data set on PC-12 [5], the viability at 1 µM amounted to 60.1%. Besides, the solubility entry in data set [6] and in data set [9] was “Insoluble” in each case. In addition, the viability at 24 h, 100 µM in data set [12] was 79.4%.
As for `CCN(CCCCCCNC(=O)COc1ccc(-c2cc(=O)c3c(O)c(OC)c(OC)cc3o2)cc1)Cc1ccccc1OC`, the figures for the inhibition in data set [1] and in data set [13] were 56.7% and 42.7%, respectively. Also, the Ratio IC50 in the data set listed under Rattus norvegicus was > 1350. Besides, the IC50 is > 500 µM in [2], 0.37 µM at Acetylcholinesterase [7], 11.7 µM against Acetylcholinesterase [8] and 1.37 µM on Acetylcholinesterase [10]. Further, the Activity in data set [4] worked out at 0.99 equiv; in data set [14] it was 65%.
Take `CCN(CCCCCCNC(=O)COc1ccc(-c2cc(=O)c3c(OC)c(OC)c(OC)cc3o2)cc1)Cc1ccccc1OC`: the inhibition in [1] turned out to be 35.5%. For the same compound, the Ratio IC50 in the data set filed under Rattus norvegicus is 6.8. For the same compound, the IC50 turned out to be 2.4 µM in data set [2], 0.35 µM at Acetylcholinesterase [7], 17.6 µM at Acetylcholinesterase [8] and 1.25 µM on Acetylcholinesterase [10]. Moreover, the Activity in data set [4] amounted to 0.34 equiv.
Regarding `COc1ccccc1CN(C)CCCCCCNC(=O)COc1ccc(-c2cc(=O)c3c(O)c(OC)c(OC)cc3o2)cc1`, the inhibition in data set [1] worked out at 53.3%; in [13], 41.5%. The Ratio IC50 in the data set listed under Rattus norvegicus was > 75.4. In addition, the IC50 in data set [2] is > 500 µM; on Acetylcholinesterase [7], 6.63 µM; at Acetylcholinesterase [8], 12.3 µM. The Activity in [4] came out at 1.01 equiv; in data set [14], 61.2%.
For the compound `CCN(CCNC(=O)COc1ccc(-c2cc(=O)c3c(O)c(OC)c(OC)cc3o2)cc1)Cc1ccccc1OC`, the inhibition in data set [1] was 59.8%; in data set [13], 47.5%. The Ratio IC50 in the data set listed under Rattus norvegicus turned out to be 14.9. In addition, the IC50 in [2] is 74.3 µM; at Acetylcholinesterase [7], 4.98 µM; against Acetylcholinesterase [8] it was 14.1 µM. Also, the Activity was determined as 1.04 equiv in [4] and 58.9% in data set [14].
